The results in this text go back to PubChem BioAssay.

SMILES strings stand for the structures. Values without a mark were called inactive. Results filed as inconclusive are left out. Calls of active or inactive are those of the source.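 Rule for the calls, unless noted: active = growth inhibition above 25% in both replicates, a cutoff set 3 SD above the mean; inconclusive = above 25% in only one replicate; inactive = the rest.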

Experiment [1] can be described thus: S. cerevisiae growth inhibition in permissive medium (OD615), pilot counter-assay for S. cerevisiae lifespan shortening project, permissive growth control (AID 705). To be noted: OD615, 24 h, at 10 µM, active compounds read high. In outline:
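System – S. cerevisiae with engineered DeaD lifespan system · Buffer or medium – SC raffinose/galactose permissive medium · Schedule – cells pre-grown 4 h, then 24 h compound exposure, 30 °C humidified · Technique – culture turbidity as optical density at 615 nm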

Experiment [2] can be described thus: S. cerevisiae growth inhibition in restrictive medium, OD615, pilot screen, restrictive growth control, yeast lifespan reduction project (AID 706;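 active = growth inhibition above a set limit, 3 SD over mean compound inhibition, in both replicates, cut at about 43% in these data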;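 note: modified DeaD lifespan yeast strain shifted to restrictive glucose medium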). The note with it: OD615, 48 h, at 10 µM, active compounds read high. The gist of the method:
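Material: engineered S. cerevisiae DeaD strain / Medium: glucose-based CSMM-D restrictive medium / Compound: single dose of 10 µM compound final, 0.25% DMSO / Timing: 4 h pre-incubation, 48 h exposure at 30 °C / Technique: OD615 absorbance reading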

Experiment [3] in a line: doxorubicin toxicity protection in MRP-1 cells – H69AR cells, CellTiter-Glo, duplicate, MRP-1 activator project, pilot screen (AID 807;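 active = viability increase at or above a cutoff of the median across tested compounds plus 3 SD, cut at about 8.5% in these data, passing the limit was not always enough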;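 note: compound pretreatment 18-22 h then 72 h combined with doxorubicin; 0% = doxorubicin alone and 100% = vehicle without doxorubicin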). The note with it: H69AR viability with doxorubicin, CellTiter-Glo luminescence; at 10 µM; active compounds read high. A general note: ATP-based viability assays read luminescence as a measure of living cells.
Experiment [4] in a line: viability of HCT116 without oncogenic beta-catenin – human colon tumor cells, pilot screen (AID 823;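 active = cell viability at or below a set limit in both duplicate runs, the limit being the all-compound median minus 4 SD, cut at about 23% in these data, passing the limit was not always enough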;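 note: 0% = wells killed by 20 µM Hyamine and 100% = untreated DMSO cell wells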). The note with it: HCT116 beta-catenin knockout viability, CellTiter-Glo, 60 h; at 10 µM; active compounds read low.
Experiment [5] can be described thus: viability of PTEN-null HCT116 cells – cell-based, HCT116 clonal line, CellTiter-Glo, pilot screen (AID 824;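 active = viability at or below 27.92% in each of two runs, the all-compound median minus 4 SD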;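 note: 0% = 20 µM Hyamine control and 100% = vehicle cell control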). To be noted: HCT116 PTEN-deleted viability, 60 h, at 10 µM, active compounds read low.
Experiment [6] in a line: RAM pathway blockade in budding yeast – dse1pr::URA3 reporter, 5-FOA selection, pilot screen (AID 869;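 active = inhibition over a set limit, the all-compound mean plus 3 SD, in both replicate runs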;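 note: 0% = DMSO wells with no growth and 100% = 10 µM 1-NA-PP1 with full growth; RAM network block rescues cells from 5-FOA so hits raise OD615 growth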). To be noted: S. cerevisiae dse1pr::URA3 5-FOA growth, OD615, 2 d; at 10 µM; active compounds read high; strain carries analog-sensitive mutant Cbk1 kinase.
The nature of experiment [7]: RAM signaling pathway blockade in yeast – S. cerevisiae, Pdr1DBD-CYC8 efflux-inhibited sensitized strain, primary screen (AID 1298;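 active = RAM network inhibition above 8.4% in each of two replicates, 3 SD over the compound average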;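 note: 0% = DMSO untreated cells without growth and 100% = 10 µM 1-NA-PP1 full growth; higher means more yeast growth rescued from 5-FOA killing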). The note with it: S. cerevisiae cbk1-as DSE1-URA3 strain, 5-FOA growth OD615, 2 d; at 50 µM; active compounds read high.

The viability is a read-out of living cells in per cent, often relative to untreated cells. A word on the inhibition: it is the percentage by which the read-out fell short of the control. Take `COc1ccc(OC)c2sc(NC(=O)c3ccc(Cl)s3)nc12`: the growth inhibition in experiment [1] is -16.4%; in experiment [2], -10.6%. Also, the viability increase in experiment [3] was -3.79%. The viability in experiment [4] was 22% (active); in experiment [5], 13.8% (active). The inhibition in experiment [6] was 3.47%. Further, the RAM network inhibition in experiment [7] is 5.85%.

In the case of `COc1cccc(-c2nc(CS(=O)CC(=O)NC3CCCC3)c(C)o2)c1` (centres undefined), the results for the growth inhibition in experiment [1] and in experiment [2] were -7.39% and 1.47%, respectively. For the same compound, in experiment [3], the viability increase was -2.4%. For the same compound, the viability is 90.3% in experiment [4] and 95.6% in experiment [5]. For the same compound, the inhibition in experiment [6] is 1.09%. For the same compound, in experiment [7], the RAM network inhibition is 1.25%.

Regarding `Cc1ccc(-c2nc(CS(=O)CC(=O)NC3CCCC3)c(C)o2)cc1` (centres undefined), the results for the growth inhibition in experiment [1] and in experiment [2] were 5.52% and 2.53%, respectively. The viability increase in experiment [3] is -4.16%. Also, the values for the viability in experiment [4] and in experiment [5] were 92.9% and 91.4%, respectively. Also, the inhibition in experiment [6] was 1.08%. Further, the RAM network inhibition in experiment [7] was 5.29%.

Turning to `O=C(NCCn1ccc2ccccc21)C1CCCCC1`, the growth inhibition in experiment [1] is -13.3%; in experiment [2], -15.1%. Moreover, the viability increase in experiment [3] is -0.84%. The viability in experiment [4] was 87.7%; in experiment [5] it was 87.2%. Also, in experiment [6], the inhibition is 2.12%. The RAM network inhibition in experiment [7] is 2.92%.

For `CCOC(=O)c1cccc(NC(=O)C2CCCN2S(=O)(=O)c2cccc3cccnc23)c1` (centres undefined), the growth inhibition in experiment [1] is -9.1%; in experiment [2], -2.39%. Moreover, the viability increase in experiment [3] was -3.02%. Also, the viability was 92% in experiment [4] and 89.8% in experiment [5]. Besides, the inhibition in experiment [6] is 1.41%. Further, the RAM network inhibition in experiment [7] is -1.53%.

`CC(=O)NC(CCS(C)(=O)=O)C(=O)Nc1ccc(Oc2ccccc2)cc1` (centres undefined): the growth inhibition in experiment [1] was -7.71%; in experiment [2], -16.7%. Also, the viability increase in experiment [3] was -0.67%. The viability in experiment [4] is 101%; in experiment [5], 93.5%. In addition, in experiment [6], the inhibition was 1.69%. The RAM network inhibition in experiment [7] was 5.21%.

In the case of `O=C(CCC1CCCC1)c1c(O)c2ccccc2oc1=O`, the growth inhibition in experiment [1] is 0.51%; in experiment [2] it was 13.6%. For the same compound, the viability increase in experiment [3] is -2.11%. Also, the viability in experiment [4] is 69.4%; in experiment [5], 67.7%. The inhibition in experiment [6] is 0.63%. Besides, the RAM network inhibition in experiment [7] was -1.56%.

Regarding `CSCC[C@@H](C(=O)Nc1ccc2c(c1)OCCO2)N1Cc2ccccc2C1=O`, the values for the growth inhibition in experiment [1] and in experiment [2] were 3.3% and 1.73%, respectively. For the same compound, the viability increase in experiment [3] was -2.91%. The results for the viability in experiment [4] and in experiment [5] were 99.3% and 92.3%, respectively. For the same compound, in experiment [6], the inhibition was 0.83%. Further, in experiment [7], the RAM network inhibition is 4.13%.

As for `CCOC(=O)c1ccc(Nc2cc(C)nc3nc(C)nn23)cc1`, the growth inhibition in experiment [1] was -5.61%; in experiment [2], 4.27%. Moreover, in experiment [3], the viability increase is -4.45%. Also, the viability in experiment [4] and in experiment [5] was 103% in each case. In addition, in experiment [6], the inhibition is 0.015%. Also, the RAM network inhibition in experiment [7] is 1%.

On to `O=C(CCn1c(=O)oc2ccccc21)NCc1ccc2c(c1)OCO2`, for which the growth inhibition in experiment [1] was -11.4%; in experiment [2], -19.9%. Besides, the viability increase in experiment [3] is -2.85%. Further, the viability in experiment [4] is 100%; in experiment [5], 91.3%. Further, the inhibition in experiment [6] was 2.35%. In addition, the RAM network inhibition in experiment [7] is 6.04%.

For the compound `CCOc1ccc(C2c3c(oc4ccccc4c3=O)C(=O)N2c2ccc(C)cn2)cc1OC` (centres undefined), the figures for the growth inhibition in experiment [1] and in experiment [2] were -7.41% and 2.13%, respectively. Further, in experiment [3], the viability increase was -4.09%. The viability in experiment [4] was 81.4%; in experiment [5], 83.7%. Besides, the inhibition in experiment [6] is 1.88%. Besides, the RAM network inhibition in experiment [7] is 4.03%.

Turning to `O=C(CCCc1c[nH]c2ccccc12)N1CCN(c2ccc(N3CCOCC3)nn2)CC1`, the growth inhibition is -2.69% in experiment [1] and -3.36% in experiment [2]. Also, in experiment [3], the viability increase is -1.4%. In addition, the viability in experiment [4] was 102%; in experiment [5], 105%. Also, the inhibition in experiment [6] was 0.485%. For the same compound, the RAM network inhibition in experiment [7] was -0.41%.

Regarding `O=C(CN1CCN(Cc2ccc(Cl)cc2)C1=O)NCCN1CCCC1`, the growth inhibition was 1.2% in experiment [1] and 9.72% in experiment [2]. For the same compound, in experiment [3], the viability increase was -0.85%. The viability in experiment [4] is 107%; in experiment [5], 96.7%. Moreover, the inhibition in experiment [6] is 1.54%. The RAM network inhibition in experiment [7] was 1.2%.

`O=S(=O)(NCc1csc(-c2ccccc2)n1)c1ccc(Cl)s1`: the growth inhibition in experiment [1] was -17.6%; in experiment [2], -16.7%. In experiment [3], the viability increase is -0.6%. The viability was 96.9% in experiment [4] and 102% in experiment [5]. Further, the inhibition in experiment [6] is 0.21%. The RAM network inhibition in experiment [7] was 5.99%.

For the compound `CCOC(=O)N1CCC(NC(=O)c2ccc(NC(=O)C3CCCO3)cc2)CC1` (centres undefined), the growth inhibition in experiment [1] was -10.8%; in experiment [2], -9.25%. The viability increase in experiment [3] was 0.49%. Besides, the viability in experiment [4] is 97.8%; in experiment [5], 105%. In addition, in experiment [6], the inhibition is 1.09%. In addition, in experiment [7], the RAM network inhibition was -0.36%.

For `Brc1ccc(-c2nnc(-c3ccco3)o2)cc1`, the growth inhibition in experiment [1] is -19.6%; in experiment [2], -17.3%. Further, the viability increase in experiment [3] was 0.83%. Further, the viability in experiment [4] is 95.1%; in experiment [5], 93.9%. Besides, in experiment [6], the inhibition is 0.93%. The RAM network inhibition in experiment [7] was 7.37%.

Take `Cc1cc(N2CCOCC2)nc(NCc2ccccc2)n1`: the growth inhibition is 3.04% in experiment [1] and -5.48% in experiment [2]. For the same compound, in experiment [3], the viability increase was -3.86%. The viability in experiment [4] is 72%; in experiment [5], 64.8%. The inhibition in experiment [6] is 1.17%. In experiment [7], the RAM network inhibition is 4.85%.
